One series deals with Caco-2. Description: (§1) Permeability across human Caco-2 cells from apical to basolateral side in human Caco2 cell membrane. Type of series: ADME, cell-based. In short, it runs like this:
(§2)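 Caco-2 monolayers were grown for 27 days (resistance 600 ohms/cm²). Apical-to-basal transport was measured as % transported in 80 min, with permeability expressed in cm/s.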

The subject of another series is Hepatitis C virus. Description: Antiviral activity against HCV genotype 1b in Huh7 cells assessed as inhibition of viral replication by cell-based replicon assay. As to conditions: Huh-7. It counts as functional, organism-based, Hepacivirus hominis.
Series [1] can be described thus: Cytotoxicity against human HuH7 cells. Type of series: cell-based, Huh-7.
Series [2] can be described thus: as §1. Type of series: ADME, cell-based. The following applies: read-out: permeability. Summed up: as §2
A further series relates to Carboxypeptidase A. Description: Half life in carboxypeptidase A assay.
A further series deals with Hepatocyte. Description: Cmax in primary human hepatocytes after 2uM treatment. Type of series: ADME, cell-based. In short, it runs like this:
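Primary human hepatocytes were incubated with 2 µM compound. Intracellular 2′-C-methyl guanosine triphosphate was measured over 48 h and expressed as pmol/10⁶ cells. Cmax and decay half-life were estimated from the time course.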

Where [3] appears, read: human, HuH7 cells, read-out: CC50.

Some results are limits rather than exact numbers.

This note sets out measurements from ChEMBL document CHEMBL1208776, “Design, synthesis and evaluation of a novel double pro-drug: INX-08189. A new clinical candidate for hepatitis C virus” (Bioorg Med Chem Lett, 2010).

For `C[C@H](NP(=O)(OC[C@H]1O[C@@H](n2cnc3c(=O)[nH]c(N)nc32)[C@](C)(O)[C@@H]1O)Oc1cccc2ccccc12)C(=O)OCC(C)(C)C` (stereo partly drawn), the permeability in the series with Caco-2 is listed as less than 0.5%. In the series with Hepatitis C virus, the EC50 came to 72 nM and the EC90 came out at 270 nM. Moreover, the CC50 in series [1] (setting [3]) is greater than 100000 nM.

As for `COc1nc(N)nc2c1ncn2[C@@H]1O[C@H](COP(=O)(N[C@@H](C)C(=O)OCc2ccccc2)Oc2cccc3ccccc23)[C@@H](O)[C@@]1(C)O` (stereo partly drawn), the Papp A→B in series [2] worked out at 4.02 ×10⁻⁶ cm/s. Also, in the series on Hepatitis C virus, the EC50 was 30 nM and the EC90 is 100 nM. The compound also showed a CC50 in series [1] (Homo sapiens, Huh-7) of 12000 nM.

`CCCOC(=O)[C@H](C)NP(=O)(OC[C@H]1O[C@@H](n2cnc3c(OC)nc(N)nc32)[C@](C)(O)[C@@H]1O)Oc1cccc2ccccc12` (stereo partly drawn): in the series on Hepatitis C virus, the EC50 was determined as 30 nM and the EC90 turned out to be 100 nM. The CC50 in series [1] (Homo sapiens, Huh-7) came out at 13000 nM.

Regarding `COc1nc(N)nc2c1ncn2[C@@H]1O[C@H](COP(=O)(N[C@@H](C)C(=O)OC(C)C)Oc2cccc3ccccc23)[C@@H](O)[C@@]1(C)O` (stereo partly drawn), in the series on Hepatitis C virus, the EC50 was determined as 540 nM and the EC90 came out at 1700 nM. Besides, in series [1] (Homo sapiens, Huh-7), the CC50 was greater than 100000 nM.

As to `COc1nc(N)nc2c1ncn2[C@@H]1O[C@H](COP(=O)(N[C@@H](C)C(=O)OC2CCCCC2)Oc2cccc3ccccc23)[C@@H](O)[C@@]1(C)O` (stereo partly drawn), in the series on Hepatitis C virus, the EC50 came to 30 nM and the EC90 worked out at 90 nM. In addition, the CC50 in series [1] (Homo sapiens, Huh-7) stood at 6000 nM.

As to `COc1nc(N)nc2c1ncn2[C@@H]1O[C@H](COP(=O)(N[C@@H](C)C(=O)OC2CCCC2)Oc2cccc3ccccc23)[C@@H](O)[C@@]1(C)O` (stereo partly drawn), in the series on Hepatitis C virus, the EC50 was found to be 30 nM and the EC90 came to 80 nM. Moreover, in series [1] (Homo sapiens, Huh-7), the CC50 was found to be 9000 nM.

Turning to `COc1nc(N)nc2c1ncn2[C@@H]1O[C@H](COP(=O)(N[C@@H](C)C(=O)OCCC(C)(C)C)Oc2cccc3ccccc23)[C@@H](O)[C@@]1(C)O` (stereo partly drawn), in the series on Hepatitis C virus, the EC50 turned out to be 20 nM and the EC90 is 80 nM. In series [1] (Homo sapiens, Huh-7), the CC50 worked out at 14000 nM.

As for `COc1nc(N)nc2c1ncn2[C@@H]1O[C@H](COP(=O)(N[C@H](C)C(=O)OCC(C)(C)C)Oc2cccc3ccccc23)[C@@H](O)[C@@]1(C)O` (stereo partly drawn), in the series with Hepatitis C virus, the EC50 is 240 nM and the EC90 came out at 580 nM. Further, the CC50 in series [1] (Homo sapiens, Huh-7) was found to be 51000 nM.

Consider `COc1nc(N)nc2c1ncn2[C@@H]1O[C@H](COP(=O)(N[C@@H](CCSC)C(=O)OCC(C)(C)C)Oc2cccc3ccccc23)[C@@H](O)[C@@]1(C)O` (stereo partly drawn), for which, in the series on Hepatitis C virus, the EC50 is 60 nM and the EC90 turned out to be 190 nM. This compound also yielded a CC50 in series [1] (Homo sapiens, Huh-7) of 28000 nM.

`COc1nc(N)nc2c1ncn2[C@@H]1O[C@H](COP(=O)(N[C@@H](CC(C)C)C(=O)OCC(C)(C)C)Oc2cccc3ccccc23)[C@@H](O)[C@@]1(C)O` (stereo partly drawn): in the series with Hepatitis C virus, the EC50 is 70 nM and the EC90 amounted to 230 nM. The compound also yielded a CC50 in series [1] (Homo sapiens, Huh-7) of 14000 nM.

In the case of `CC[C@H](C)[C@H](NP(=O)(OC[C@H]1O[C@@H](n2cnc3c(OC)nc(N)nc32)[C@](C)(O)[C@@H]1O)Oc1cccc2ccccc12)C(=O)OCC(C)(C)C` (stereo partly drawn), in the series on Hepatitis C virus, the EC50 was determined as 860 nM and the EC90 came out at 2530 nM. In addition, half-maximal cytotoxicity in series [1] (Homo sapiens, Huh-7) (CC50) was put at 18000 nM.

For `COc1nc(N)nc2c1ncn2[C@@H]1O[C@H](COP(=O)(N[C@H](C(=O)OCC(C)(C)C)C(C)C)Oc2cccc3ccccc23)[C@@H](O)[C@@]1(C)O` (stereo partly drawn), in the series with Hepatitis C virus, the EC50 was found to be 190 nM and the EC90 was found to be 640 nM. The compound further had a CC50 in series [1] (Homo sapiens, Huh-7) of 33000 nM.

`COc1nc(N)nc2c1ncn2[C@@H]1O[C@H](CO[P@@](=O)(N[C@@H](C)C(=O)OCC(C)(C)C)Oc2cccc3ccccc23)[C@@H](O)[C@@]1(C)O` registered a half-life with Carboxypeptidase A of 20 min.

With `COc1nc(N)nc2c1ncn2[C@@H]1O[C@H](CO[P@](=O)(N[C@@H](C)C(=O)OCC(C)(C)C)Oc2cccc3ccccc23)[C@@H](O)[C@@]1(C)O`, in the series with Carboxypeptidase A, the half-life stood at 17 min.

Turning to `COc1nc(N)nc2c1ncn2[C@@H]1O[C@H](CO)[C@@H](O)[C@@]1(C)O` [BETA-2'-C-METHYL-6-O-METHYL GUANOSINE], in the series on Hepatitis C virus, the EC50 turned out to be 5200 nM and the EC90 came to 21000 nM. In series [1] (Homo sapiens, Huh-7), this compound displayed a CC50 greater than 100000 nM.

Compound `COc1nc(N)nc2c1ncn2[C@@H]1O[C@H](COP(=O)(N[C@@H](C)C(=O)OCC(C)(C)C)Oc2cccc3ccccc23)[C@@H](O)[C@@]1(C)O` (stereo partly drawn) [BMS-986094] had a Cmax_triphosphate in the series on Hepatocyte of 80 pmol/10^6cells. The compound also displayed a permeability in the series on Caco-2 of 2.7%. Further, in the series on Hepatitis C virus, the EC50 amounted to 10 nM and the 90% effect concentration (EC90) worked out at 40 nM. Moreover, in series [1] (setting [3]), the CC50 turned out to be 7000 nM.

What is called EC50 is the concentration that produces a half-maximal response. As usually defined, the EC90 is the point of the concentration-response curve where the effect stands at 90%. By CC50 is commonly meant the concentration giving 50% cytotoxicity. As usually defined, the half-life is how long it takes for the measured level to halve. Low readings indicate rapid decline, high ones slow decline.
